Results taken from paper PMC12644240 (International Journal of Nanomedicine, 2025).
Each block holds one compound with its values, some of them ahead of it.

Assays:
Aqueous solubility study = format: physicochemical; conditions: bidistilled water, 37 °C, 72 h stirring, n = 3
Procedure, shortened: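 Excess drug (raw powder), coarse suspension or nanosuspension stirred in bidistilled water at 37 °C for 72 h. Samples were centrifuged twice at 15,000 rpm for 30 min, and the clear supernatant was diluted. Drug was quantified by HPLC (C18 column; water:ACN:acetic acid […]; 0.7 mL/min; 306 nm) against a linear calibration curve. n = 3, mean ± SD.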

[1] = Dissolution study in PBS pH 7.4 under sink conditions; format: physicochemical; conditions: PBS pH 7.4, 37 °C
Procedure, shortened: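 Nanosuspension, coarse suspension or raw powder (1 mg drug each, liquid doses confirmed by HPLC) was added to 100 mL PBS pH 7.4 at 37 °C with magnetic stirring under sink conditions. Samples taken at 1–30 min and 1–8 h were replaced with fresh medium and centrifuged at 15000 rpm for 20 min. Supernatant was assayed by HPLC at 306 nm. At least triplicate, mean ± SD.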

human CRBN = conditions: cited from earlier work
SALL4 and Aiolos = conditions: cited from earlier work
embryonic models = conditions: cited from earlier work
[2] = cited from earlier work; for Dissolution after one minute, coarse suspension / Dissolution after one minute, nanosuspension: 1 min; for Dissolution after one minute, nanosuspension: nanosuspension with Tween 80 as stabilizer
[3] = cited from earlier work

- Aqueous solubility (Aqueous solubility study): 4.8 ± 0.2 µg/mL
- Drug dissolved at first time point (1 minute) ([1]; 1 min): approximately 22%
- Drug dissolved at end of test (8 hours) ([1]; 8 h): 44%
SMILES: Nc1cccc2c1C(=S)N(C1CCC(=O)NC1=O)C2=O (stereo not shown) [MTPOM, 3-monothiopomalidomide]
- Binding to human CRBN (human CRBN): binds to human CRBN
- Degradation of neosubstrates SALL4 and Aiolos (SALL4 and Aiolos): without triggering the subsequent degradation
- Risk of teratogenicity (embryonic models): significantly attenuated risk of teratogenicity

SMILES: CCC(C)n1ncn(-c2ccc(N3CCN(c4ccc(OCC5COC(Cn6cncn6)(c6ccc(Cl)cc6Cl)O5)cc4)CC3)cc2)c1=O (stereo not shown) [itraconazole]
- Dissolution after one minute, coarse suspension [2]: approximately 20%
- Dissolution after 30 minutes, coarse suspension [2]: 40–50%
- Dissolution after one minute, nanosuspension [2]: almost complete dissolution

SMILES: COc1ccc2c(c1)c(CC(=O)O)c(C)n2C(=O)c1ccc(Cl)cc1 [indomethacin]
- Dissolution after one minute, coarse suspension [2]: approximately 20%
- Dissolution after 30 minutes, coarse suspension [2]: 40–50%
- Dissolution after one minute, nanosuspension [2]: almost complete dissolution

SMILES: CC[C@@H]([C@H](C)O)n1ncn(-c2ccc(N3CCN(c4ccc(OC[C@@H]5CO[C@@](Cn6cncn6)(c6ccc(F)cc6F)C5)cc4)CC3)cc2)c1=O [posaconazole]
- Average diameter when nanosized via media milling [3]: 185 nm
